Assay [1] has as its target T1, Serine/threonine-protein kinase 17A (Homo sapiens) (UniProt Q9UEE5).
T1 sequence (whole entry): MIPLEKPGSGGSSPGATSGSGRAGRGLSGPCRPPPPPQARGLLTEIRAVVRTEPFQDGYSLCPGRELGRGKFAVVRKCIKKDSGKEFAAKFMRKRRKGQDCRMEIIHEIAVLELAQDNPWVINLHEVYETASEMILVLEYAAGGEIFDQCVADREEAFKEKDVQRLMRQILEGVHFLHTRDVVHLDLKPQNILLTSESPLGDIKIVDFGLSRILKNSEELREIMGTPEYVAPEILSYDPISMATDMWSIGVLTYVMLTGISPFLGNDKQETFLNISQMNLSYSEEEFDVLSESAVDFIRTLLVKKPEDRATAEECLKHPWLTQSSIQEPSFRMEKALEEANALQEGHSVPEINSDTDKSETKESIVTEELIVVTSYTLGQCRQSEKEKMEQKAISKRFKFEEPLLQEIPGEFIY
Nature of the assay: Binding affinity to DRAK1 assessed as change in thermal denaturation at 10 uM by thermal stability shift assay. In a few lines:
(§1)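 Each compound was screened across a kinase panel by thermal stability shift assay. The read-out was the shift in protein melting temperature (ΔTm, in °C) relative to the unliganded kinase. A ΔTm of 4.0 °C served as the hit cutoff.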

Assay [2] deals with Casein kinase II subunit alpha' (Homo sapiens) (UniProt P19784). As to the kind of experiment: Binding affinity to CK2alpha2 assessed as change in thermal denaturation at 10 uM by thermal stability shift assay. In a few lines: as §1
Sequence of Casein kinase II subunit alpha' (Homo sapiens) (P19784 whole entry, looked up): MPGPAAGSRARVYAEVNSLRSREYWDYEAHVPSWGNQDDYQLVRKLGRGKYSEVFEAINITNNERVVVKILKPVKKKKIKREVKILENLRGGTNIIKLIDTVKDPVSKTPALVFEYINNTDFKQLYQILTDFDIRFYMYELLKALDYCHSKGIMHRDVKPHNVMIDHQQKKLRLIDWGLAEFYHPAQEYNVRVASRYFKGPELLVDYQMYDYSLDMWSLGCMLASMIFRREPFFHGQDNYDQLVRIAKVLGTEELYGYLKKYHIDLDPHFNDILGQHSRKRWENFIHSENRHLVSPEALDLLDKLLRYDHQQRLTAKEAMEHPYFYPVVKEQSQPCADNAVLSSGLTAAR
The target of assay [3] is Dual specificity protein kinase CLK1 (Homo sapiens) (UniProt P49759). Nature of the assay: Binding affinity to CLK1 assessed as change in thermal denaturation at 10 uM by thermal stability shift assay. In a few lines:
as §1

Assay [4] addresses T2, Cyclin-G-associated kinase (Homo sapiens) (UniProt O14976).
T2 sequence (whole entry): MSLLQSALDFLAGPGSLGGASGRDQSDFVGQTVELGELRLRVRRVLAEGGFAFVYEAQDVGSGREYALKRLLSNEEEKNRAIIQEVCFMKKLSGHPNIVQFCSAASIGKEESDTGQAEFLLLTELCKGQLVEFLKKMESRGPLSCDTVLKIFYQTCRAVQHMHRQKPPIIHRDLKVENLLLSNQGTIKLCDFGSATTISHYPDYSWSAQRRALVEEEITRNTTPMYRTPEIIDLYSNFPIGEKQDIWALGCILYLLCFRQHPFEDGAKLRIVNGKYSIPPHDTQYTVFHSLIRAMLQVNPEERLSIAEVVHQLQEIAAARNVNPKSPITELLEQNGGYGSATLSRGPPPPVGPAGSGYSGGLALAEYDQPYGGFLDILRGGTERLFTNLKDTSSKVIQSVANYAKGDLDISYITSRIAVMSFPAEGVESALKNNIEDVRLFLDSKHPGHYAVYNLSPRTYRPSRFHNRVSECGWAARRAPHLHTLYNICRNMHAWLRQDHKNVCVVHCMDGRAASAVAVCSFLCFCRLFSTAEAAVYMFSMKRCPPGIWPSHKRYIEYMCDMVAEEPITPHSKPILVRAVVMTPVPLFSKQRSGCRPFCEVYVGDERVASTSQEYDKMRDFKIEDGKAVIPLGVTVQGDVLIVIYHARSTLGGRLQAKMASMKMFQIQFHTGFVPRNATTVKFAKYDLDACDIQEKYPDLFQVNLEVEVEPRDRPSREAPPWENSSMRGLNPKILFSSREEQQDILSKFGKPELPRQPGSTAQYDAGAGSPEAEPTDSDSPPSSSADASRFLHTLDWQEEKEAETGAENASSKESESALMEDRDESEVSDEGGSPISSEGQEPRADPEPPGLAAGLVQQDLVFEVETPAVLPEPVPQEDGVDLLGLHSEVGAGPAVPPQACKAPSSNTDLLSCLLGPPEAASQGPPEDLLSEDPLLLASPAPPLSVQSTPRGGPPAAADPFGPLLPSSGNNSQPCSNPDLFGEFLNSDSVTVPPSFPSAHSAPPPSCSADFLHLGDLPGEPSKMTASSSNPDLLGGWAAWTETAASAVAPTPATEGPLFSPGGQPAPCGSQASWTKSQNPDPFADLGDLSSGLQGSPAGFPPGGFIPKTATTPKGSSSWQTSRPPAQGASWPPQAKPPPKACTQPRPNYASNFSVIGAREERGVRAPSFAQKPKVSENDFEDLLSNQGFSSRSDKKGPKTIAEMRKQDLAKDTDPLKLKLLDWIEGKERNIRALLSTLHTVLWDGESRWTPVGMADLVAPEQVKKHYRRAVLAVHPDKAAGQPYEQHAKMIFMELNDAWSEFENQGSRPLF
Nature of the assay: Binding affinity to GAK assessed as change in thermal denaturation at 10 uM by thermal stability shift assay. In outline: as §1

The target in assay [5] is Dual specificity protein kinase CLK4 (Homo sapiens) (UniProt Q9HAZ1). Nature of the assay: Binding affinity to CLK4 assessed as change in thermal denaturation at 10 uM by thermal stability shift assay. In outline: as §1
Sequence of Dual specificity protein kinase CLK4 (Homo sapiens) (Q9HAZ1 whole entry, looked up): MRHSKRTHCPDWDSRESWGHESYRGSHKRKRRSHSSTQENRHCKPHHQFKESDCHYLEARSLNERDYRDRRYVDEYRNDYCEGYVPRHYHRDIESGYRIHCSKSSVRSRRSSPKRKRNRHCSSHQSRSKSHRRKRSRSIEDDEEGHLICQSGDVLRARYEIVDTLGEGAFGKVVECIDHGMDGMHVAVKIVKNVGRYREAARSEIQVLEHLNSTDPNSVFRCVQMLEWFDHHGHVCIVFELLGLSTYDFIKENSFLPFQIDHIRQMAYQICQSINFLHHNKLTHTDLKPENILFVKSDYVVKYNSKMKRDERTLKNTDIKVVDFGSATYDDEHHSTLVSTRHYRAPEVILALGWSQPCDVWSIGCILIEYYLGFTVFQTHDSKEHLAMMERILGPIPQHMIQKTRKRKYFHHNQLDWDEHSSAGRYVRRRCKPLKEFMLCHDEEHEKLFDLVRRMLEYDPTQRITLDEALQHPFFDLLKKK
The target of assay [6] is Serine/threonine-protein kinase pim-1 (Homo sapiens, UniProt P11309). Nature of the assay: Binding affinity to PIM1 assessed as change in thermal denaturation at 10 uM by thermal stability shift assay. In outline: as §1
Sequence of Serine/threonine-protein kinase pim-1 (P11309 whole entry, looked up): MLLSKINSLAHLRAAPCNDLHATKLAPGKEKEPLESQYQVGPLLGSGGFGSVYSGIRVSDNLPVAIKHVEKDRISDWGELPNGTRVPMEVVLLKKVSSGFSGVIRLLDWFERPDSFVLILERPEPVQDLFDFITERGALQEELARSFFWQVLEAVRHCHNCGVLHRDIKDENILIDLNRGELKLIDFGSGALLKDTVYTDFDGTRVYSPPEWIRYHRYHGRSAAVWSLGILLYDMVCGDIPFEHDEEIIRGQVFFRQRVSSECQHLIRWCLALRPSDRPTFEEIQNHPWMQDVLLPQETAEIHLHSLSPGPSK
The target of assay [7] is Death-associated protein kinase 3 (Homo sapiens) (UniProt O43293). Nature of the assay: Binding affinity to N-terminus His6-tagged DAPK3 expressed in Escherichia coli BL21 (DE3) cells coexpressing pCOEX assessed as change in thermal denaturation at 10 uM by thermal stability shift assay. In a few lines:
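DAPK3 was expressed in E. coli grown in TB with kanamycin and chloramphenicol at 37 °C, cooled to 25 °C, and induced with 0.5 mM IPTG. Binding was read as thermal-shift ΔTm in °C.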

The target of assay [8] is T3, Myosin light chain kinase family member 4 (Homo sapiens) (UniProt Q86YV6).
T3 sequence (whole entry): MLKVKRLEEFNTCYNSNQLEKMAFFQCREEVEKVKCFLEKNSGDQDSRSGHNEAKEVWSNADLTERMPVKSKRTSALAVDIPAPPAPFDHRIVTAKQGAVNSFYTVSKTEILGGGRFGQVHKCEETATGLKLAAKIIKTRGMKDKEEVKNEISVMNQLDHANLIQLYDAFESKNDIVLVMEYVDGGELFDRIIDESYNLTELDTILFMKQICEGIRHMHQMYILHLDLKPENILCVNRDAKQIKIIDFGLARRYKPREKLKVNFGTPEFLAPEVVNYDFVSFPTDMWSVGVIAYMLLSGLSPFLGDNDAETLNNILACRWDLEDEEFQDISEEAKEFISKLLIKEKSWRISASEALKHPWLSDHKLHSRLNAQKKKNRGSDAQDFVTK
As to the kind of experiment: Binding affinity to SGK085 assessed as change in thermal denaturation at 10 uM by thermal stability shift assay. In a few lines: as §1

The target in assay [9] is T4, Serine/threonine-protein kinase 17B (Homo sapiens) (UniProt O94768).
T4 sequence (whole entry): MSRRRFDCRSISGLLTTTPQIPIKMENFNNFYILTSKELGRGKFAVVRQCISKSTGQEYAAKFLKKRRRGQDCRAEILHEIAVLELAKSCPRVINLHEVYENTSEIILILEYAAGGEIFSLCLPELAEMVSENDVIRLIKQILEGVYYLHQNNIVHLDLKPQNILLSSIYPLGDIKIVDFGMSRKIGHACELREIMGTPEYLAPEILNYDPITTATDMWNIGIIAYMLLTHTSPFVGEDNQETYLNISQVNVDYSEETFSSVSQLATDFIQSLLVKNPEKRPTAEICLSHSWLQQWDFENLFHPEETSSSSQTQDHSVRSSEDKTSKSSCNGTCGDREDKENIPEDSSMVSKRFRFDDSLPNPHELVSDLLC
As to the kind of experiment: Binding affinity to DRAK2 assessed as change in thermal denaturation at 10 uM by thermal stability shift assay. In a few lines: as §1

In assay [10] the target is Serine/threonine-protein kinase pim-3 (Homo sapiens, UniProt Q86V86). Nature of the assay: Binding affinity to PIM3 assessed as change in thermal denaturation at 10 uM by thermal stability shift assay. In outline: as §1
In assay [11] the target is AP2-associated protein kinase 1 (Homo sapiens) (UniProt Q2M2I8). As to the kind of experiment: Binding affinity to AAK1 assessed as change in thermal denaturation at 10 uM by thermal stability shift assay. In outline:
as §1

For the next assay, the system named is K562. As to the kind of experiment: Growth inhibition of human K562 cells after 48 hrs by WST-1 assay. It counts as functional, cell-based. The conditions noted are these: K562, 48 h. In a few lines:
(§2)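 Compound (0–10 μM) added to the culture medium and incubated 48 h. Proliferation and viability read by WST-1 reagent. Survival expressed as percentage of control cultures and IC50 derived by curve fitting.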
A general note: Tetrazolium dyes change colour on reduction, which living cells bring about.

Assay [12] in a line: Growth inhibition of human SEM cells after 48 hrs by WST-1 assay. It counts as functional, cell-based. In outline: as §2
Assay [13] can be described thus: Growth inhibition of human RS4:11 cells after 48 hrs by WST-1 assay. It counts as functional, cell-based. As to conditions: RS4-11, 48 h. In outline:
as §2

The next assay relates to MOLM-13. Nature of the assay: Growth inhibition of human MOLM13 cells after 48 hrs by WST-1 assay. The conditions noted are these: MOLM-13, 48 h. The class given is functional, cell-based. In a few lines:
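Inhibitor at 0–10 μM added to the culture medium for 48 h. Proliferation and viability were read with WST-1 reagent. Survival was expressed as a percentage of control cultures, and IC50 was fitted from the concentration series.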

The subject of a further assay is MV4-11. As to the kind of experiment: Growth inhibition of human MV4-11 cells after 48 hrs by WST-1 assay. The class given is functional, cell-based. As to conditions: MV4-11, 48 h. In outline: as §2

Sequence of Death-associated protein kinase 3 (Homo sapiens) (O43293 whole entry, looked up): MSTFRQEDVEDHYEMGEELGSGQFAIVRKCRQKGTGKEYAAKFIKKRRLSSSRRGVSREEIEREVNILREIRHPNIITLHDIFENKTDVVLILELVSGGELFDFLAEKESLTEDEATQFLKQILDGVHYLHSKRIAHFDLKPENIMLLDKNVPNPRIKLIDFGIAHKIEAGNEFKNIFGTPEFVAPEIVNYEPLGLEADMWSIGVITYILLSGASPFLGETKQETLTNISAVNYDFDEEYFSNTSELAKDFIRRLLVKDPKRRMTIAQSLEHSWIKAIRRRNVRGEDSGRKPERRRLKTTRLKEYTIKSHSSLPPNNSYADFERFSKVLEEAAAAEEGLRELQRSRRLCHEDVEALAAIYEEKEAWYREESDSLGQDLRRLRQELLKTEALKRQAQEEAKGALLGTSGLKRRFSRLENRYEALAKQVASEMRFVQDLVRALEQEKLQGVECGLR
Sequence of Dual specificity protein kinase CLK1 (Homo sapiens) (P49759 whole entry, looked up): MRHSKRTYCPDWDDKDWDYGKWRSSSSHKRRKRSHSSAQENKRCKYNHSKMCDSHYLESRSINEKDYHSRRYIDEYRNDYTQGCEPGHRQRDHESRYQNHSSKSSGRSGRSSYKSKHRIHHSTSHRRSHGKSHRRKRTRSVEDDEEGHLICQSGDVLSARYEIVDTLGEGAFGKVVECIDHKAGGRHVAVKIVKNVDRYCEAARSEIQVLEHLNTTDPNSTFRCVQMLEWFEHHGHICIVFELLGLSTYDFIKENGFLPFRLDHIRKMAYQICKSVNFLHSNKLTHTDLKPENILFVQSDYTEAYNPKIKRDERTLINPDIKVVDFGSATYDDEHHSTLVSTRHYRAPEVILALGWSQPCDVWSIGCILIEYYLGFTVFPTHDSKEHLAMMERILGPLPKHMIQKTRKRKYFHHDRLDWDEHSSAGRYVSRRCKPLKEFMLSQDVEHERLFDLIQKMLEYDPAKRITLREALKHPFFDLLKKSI
Sequence of AP2-associated protein kinase 1 (Homo sapiens) (Q2M2I8 whole entry, looked up): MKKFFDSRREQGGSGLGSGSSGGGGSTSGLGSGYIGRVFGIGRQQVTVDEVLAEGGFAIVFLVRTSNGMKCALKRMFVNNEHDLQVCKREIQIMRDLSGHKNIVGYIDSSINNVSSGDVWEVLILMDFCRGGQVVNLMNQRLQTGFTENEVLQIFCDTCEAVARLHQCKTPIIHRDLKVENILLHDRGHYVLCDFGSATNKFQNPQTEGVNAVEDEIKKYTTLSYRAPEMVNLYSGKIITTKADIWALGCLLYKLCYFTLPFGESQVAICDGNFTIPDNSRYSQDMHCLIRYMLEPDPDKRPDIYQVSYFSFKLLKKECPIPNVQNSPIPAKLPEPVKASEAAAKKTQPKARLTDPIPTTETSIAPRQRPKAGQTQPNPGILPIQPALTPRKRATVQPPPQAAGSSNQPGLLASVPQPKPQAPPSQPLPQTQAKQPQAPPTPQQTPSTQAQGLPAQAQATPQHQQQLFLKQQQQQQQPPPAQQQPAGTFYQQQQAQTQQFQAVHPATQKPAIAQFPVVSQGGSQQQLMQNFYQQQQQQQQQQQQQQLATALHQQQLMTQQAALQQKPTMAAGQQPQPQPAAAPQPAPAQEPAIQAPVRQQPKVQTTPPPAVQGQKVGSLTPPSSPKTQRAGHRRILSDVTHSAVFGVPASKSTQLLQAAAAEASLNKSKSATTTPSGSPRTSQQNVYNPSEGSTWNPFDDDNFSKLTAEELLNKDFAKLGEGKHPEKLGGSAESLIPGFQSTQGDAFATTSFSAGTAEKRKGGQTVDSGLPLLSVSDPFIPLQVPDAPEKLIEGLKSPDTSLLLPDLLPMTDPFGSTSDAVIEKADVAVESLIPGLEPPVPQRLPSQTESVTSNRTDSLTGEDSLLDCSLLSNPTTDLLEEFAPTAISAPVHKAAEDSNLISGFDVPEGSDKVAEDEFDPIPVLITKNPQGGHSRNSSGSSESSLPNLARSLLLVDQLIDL

In the case of `Cn1c2c(c3ccc(Cl)c(Cl)c31)C(C#N)C1(CCCCC1)NC2=O` (racemic), the ΔTm in [1] amounted to 3 °C; in assay [2], 0.8 °C; in assay [3] it was 4 °C; in assay [4], 0.9 °C; in assay [5] it was 1.1 °C; in assay [6], 4.7 °C. Besides, the shift in melting temperature (ΔTm) was found to be 4.7 °C in assay [7]; 0.5 °C in [8]; 2.9 °C in [9]; 4 °C in [10]; 1.7 °C in assay [11].

As to `CC(=O)c1cccc(-c2cnc3ccc(NCC4CC4)nn23)c1`, the concentration for half-maximal inhibition (IC50) in the assay with K562 worked out at 8 µM; in assay [12] it was 6 µM; in [13], 8.8 µM; with MOLM-13, 300 nM; in the assay on MV4-11, 400 nM.

By ΔTm is commonly meant the change in melting temperature against a reference sample. For orientation: IC50 means the concentration that gives 50% inhibition. A low value points to higher potency.

Values taken from ChEMBL document CHEMBL1944596, “7,8-dichloro-1-oxo-β-carbolines as a versatile scaffold for the development of potent and selective kinase inhibitors with unusual binding modes” (J Med Chem, 2012).
